Each block holds one compound with its values, some of them ahead of it. Calls of active or inactive are those of the source.
Key:
[1] = biological target: 5-hydroxytryptamine receptor 2B (Homo sapiens) (UniProt P41595); experiment: Displacement of [3H]-LSD from recombinant human 5HT2B receptor at 1 uM after 30 mins by scintillation counting method relative to control
Procedure, shortened: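 Human 5-HT2B-enriched membranes (5 µg), 1 nM [3H]LSD in 50 mM Tris-HCl, 4 mM CaCl2, 1% ascorbic acid, pH 7.4, 0.1% DMSO; 30 min, 37 °C; 50 µM 5-HT for nonspecific binding. Single 1 µM compound concentration; displacement after filtration.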

[2] = Drug metabolism in rat liver microsomes at 1 uM incubated for 1 hr in presence of NADPH by UPLC-MS analysis; assay type: ADME, Microsome; settings: read-out: Drug metabolism
Procedure, shortened: (§1)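 Liver microsomes, compound 1 µM, 37 °C for 1 h in 50 mM Na/K phosphate pH 7.4, 3 mM MgCl2, NADPH-regenerating system, CYP 0.3 nmol/mL. Aliquots at 0, 10, 20, 40, 60 min quenched with cold acetonitrile, supernatants by UPLC-MS/MS; % parent remaining at end reported. Terfenadine as positive control.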

[3] = Drug metabolism in mouse liver microsomes at 1 uM incubated for 1 hr in presence of NADPH by UPLC-MS analysis; assay type: ADME, Microsome; settings: read-out: Drug metabolism; procedure, shortened: as §1
[4] = Drug metabolism in human liver microsomes at 1 uM incubated for 1 hr in presence of NADPH by UPLC-MS analysis; assay type: ADME, Microsome; settings: read-out: Drug metabolism; procedure, shortened: as §1
[5] = Stability of compound in aqueous HCl solution at pH 2 after 24 hrs by HPLC analysis; assay type: physicochemical; settings: buffer, pH 2, 24 h
Procedure, shortened: (§2)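 Compound (25 μL of 10 mM DMSO stock) added to 1 mL aqueous buffered solution, pH 2 or pH 7.4, stirred 24 h at room temperature, analyzed by HPLC-MS; deemed stable if peak area remained 95–105%.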

[6] = biological target: Kappa-type opioid receptor (Homo sapiens, UniProt P41145); experiment: Inhibition of KOR (unknown origin)
CYP2D6 = CYP2D6 (Homo sapiens, UniProt P10635); experiment: Inhibition of recombinant human CYP2D6 at 1 uM by fluorescence probe substrate-based flurometric analysis; assay type: ADME
[7] = biological target: Delta-type opioid receptor (Homo sapiens, UniProt P41143); experiment: Inhibition of DOR (unknown origin)
[8] = biological target: Alpha-1A adrenergic receptor (Homo sapiens) (UniProt P35348); experiment: Displacement of [3H]prazosin from human adrenergic alpha1A receptor at 1 uM after 90 mins by scintillation counting method relative to control
Procedure, shortened: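 α1A adrenoceptor-enriched human membranes (10 µg), 0.2 nM [3H]prazosin in 50 mM HEPES, 5 mM MgCl2, 1 mM CaCl2, 0.2% BSA, pH 7.4; 90 min at 25 °C; 1 µM prazosin for nonspecific binding. Compound tested at 1 µM; bound ligand collected by filtration.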

[9] = biological target: T1, Sigma intracellular receptor 2 (Rattus norvegicus, UniProt Q5U3Y7); experiment: Displacement of [3H]-di-o-tolylguanidine from sigma2 receptor in rat liver membranes incubated for 120 mins by scintillation counting method; assay type: cell membranes
T1 sequence (Q5U3Y7 whole entry): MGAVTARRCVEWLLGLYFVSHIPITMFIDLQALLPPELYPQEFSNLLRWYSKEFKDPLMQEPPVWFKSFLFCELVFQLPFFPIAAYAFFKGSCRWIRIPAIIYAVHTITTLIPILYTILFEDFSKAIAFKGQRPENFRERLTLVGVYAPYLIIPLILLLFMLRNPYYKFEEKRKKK

HepG2 [10] = experiment: Cytotoxicity against human HepG2 assessed as reduction in cell viability at 1 to 100 uM after 20 hrs by neutral red uptake assay; assay type: cell-based; settings: hepg2, 20 h
Procedure, shortened: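 HepG2 seeded 3 x 10^4/well, 24 h, then 20 h serum-free exposure at 1, 10 or 100 µM. Neutral red 50 µg/mL for 3 h, washed, dye extracted with 50% ethanol/1% acetic acid, OD 550 nm. IC50 assigned as lowest concentration reaching ≥50% cytotoxicity against untreated cells; n = 4 (duplicate, two assays).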

Mu-type opioid receptor [11] = biological target: T2, Mu-type opioid receptor (Homo sapiens, UniProt P35372); experiment: Displacement of [3H]DAMGO from human MOR expressed in CHO-K1 cells membranes after 60 mins by micro beta scintillation counting method; assay type: cell membranes
Procedure, shortened: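 Human MOR in CHO-K1 membranes (20 µg) with 1 nM [3H]DAMGO in 50 mM Tris-HCl, 5 mM MgCl2, pH 7.4, 27 °C for 60 min. Test compound at five concentrations; 10 µM naloxone defines nonspecific binding. Filtered, washed thrice with ice-cold 10 mM Tris-HCl, counted by liquid scintillation.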

[12] = biological target: Sodium-dependent serotonin transporter (Homo sapiens) (UniProt P31645); experiment: Displacement of [3H]imipramine from human serotonin transporter at 1 uM after 30 mins by scintillation counting method relative to control
Procedure, shortened: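 Human SERT-enriched membranes (3.5 μg) incubated 30 min at 27 °C with 3 nM [3H]imipramine in Tris-HCl/120 mM NaCl/5 mM KCl pH 7.4, 0.1% DMSO; 200 μM imipramine for nonspecific binding. Compound at 1 μM; displacement after filtration.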

Sus scrofa [13] = organism: Sus scrofa; settings: at 1 µM
[14] = biological target: Sodium-dependent noradrenaline transporter (Homo sapiens) (UniProt P23975); experiment: Displacement of [3H]nisoxetine from recombinant human norepinephrine transporter at 1 uM after 60 mins by scintillation counting method relative to control
Procedure, shortened: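 Human NET-enriched membranes (1 μg), 5 nM [3H]nisoxetine in 50 mM Tris-HCl, 120 mM NaCl, 5 mM KCl, pH 7.4, 1% DMSO final; 60 min at 4 °C; 10 μM desipramine for nonspecific binding. Single 1 μM compound; filtration, displacement of radioligand.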

[15] = biological target: Voltage-gated inwardly rectifying potassium channel KCNH2 (Homo sapiens, UniProt Q12809); experiment: Inhibition of human ERG expressed in CHO cells at -80 mV holding potential by automated patch clamp electrophysiology assay; assay type: cell-based
Mu-type opioid receptor [16] = biological target: T2, Mu-type opioid receptor; experiment: Agonist activity at MOR (unknown origin) by cAMP assay; assay type: functional
[17] = biological target: Sigma non-opioid intracellular receptor 1 (Cavia porcellus, UniProt Q60492); assay type: cell membranes;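 further: radioligand displacement of [3H]-(+)-pentazocine from guinea pig brain cortex membranes, 120 min incubation, bound radioactivity read by scintillation counting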
[18] = Stability of compound in phosphate buffer at pH 7.4 after 24 hrs by HPLC analysis; assay type: physicochemical; settings: pH 7.4, 24 h; procedure, shortened: as §2
[19] = biological target: Histamine H1 receptor (Homo sapiens) (UniProt P35367); experiment: Displacement of [3H]pyrilamine from human recombinant histamine H1 receptor at 1 uM after 90 mins by scintillation counting method relative to control
Procedure, shortened: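 Human H1 receptor-enriched membranes (25 μg) with 2.4 nM [3H]pyrilamine in Na+/K+ phosphate buffer pH 7.4, 0.1% DMSO, 90 min, 25 °C; 10 μM triprolidine for nonspecific binding. Single 1 μM test concentration; filtration-based readout of displacement.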

[20] = biological target: Sodium-dependent dopamine transporter (Homo sapiens) (UniProt Q01959); experiment: Displacement of [3H]GBR12935 from human DAT at 1 uM after 120 mins by scintillation counting method relative to control
Procedure, shortened: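 DAT-enriched human membranes (5 µg), 2 nM [3H]GBR12935 in 50 mM Tris-HCl/100 mM NaCl pH 7.4, 0.1% DMSO, 120 min at 4 °C; 10 µM GBR12909 for nonspecific binding. Compound at 1 µM; displacement measured after filtration.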

[21] = Displacement of [3H] ifenprodil from GluN2B/GluN1a (unknown origin) expressed in mouse L(tk-) cell membranes incubated for 120 mins by scintillation counting method; design: species or system Homo sapiens
Procedure, shortened: (§3)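 Membranes from mouse L(tk-) cells co-transfected with dexamethasone-inducible GluN1a/GluN2B (1:5), induced 24 h with 4 μM dexamethasone plus 4 μM ketamine.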

HepG2 [22] = experiment: Cytotoxicity against human HepG2 assessed as reduction in cell viability at 1 to 100 uM after 20 hrs by MTT assay; assay type: cell-based; settings: hepg2, 20 h
Procedure, shortened: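 HepG2 cells, 3 x 10^4/well, grown 24 h in MEM/10% FBS, then exposed 20 h in serum-free medium to compound at 1, 10, 100 µM (from DMSO solutions). MTT 0.5 mg/mL for 4 h, formazan dissolved in DMSO, OD 550 nm. IC50 taken as lowest concentration giving ≥50% cytotoxicity versus untreated cells; duplicates in two assays (n = 4).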

[23] = biological target: 5-hydroxytryptamine receptor 1A (Homo sapiens) (UniProt P08908); experiment: Displacement of [3H]8-OH-DPAT from human 5HT1A receptor at 1 uM incubated for 2 hrs scintillation counting method relative to control
Procedure, shortened: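 Human 5-HT1A-enriched membranes (10 μg), 2 nM [3H]-8-OH-DPAT, 50 mM Tris-HCl/5 mM MgCl2 pH 7.4, 0.1% DMSO final, 2 h at 37 °C; 10 μM 5-HT for nonspecific binding. Compound at 1 μM; radioligand displacement read after GF/C filtration.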

[24] = biological target: Sigma non-opioid intracellular receptor 1 (Cavia porcellus) (UniProt Q60492); experiment: Displacement of [3H]-(+)-pentazocine from sigma1 receptor in guinea pig brain cortex membranes at 10^-10 to 10^-5 mol/L incubated for 120 mins by scintillation counting method relative to control; assay type: cell membranes
Homo sapiens = organism: Homo sapiens; experiment: Displacement of [3H] ifenprodil from GluN2B/GluN1a (unknown origin) expressed in mouse L(tk-) cell membranes at 10^-10 to 10^-5 mol/L incubated for 120 mins by scintillation counting method relative to control; procedure, shortened: as §3
[25] = biological target: Sigma intracellular receptor 2 (Rattus norvegicus) (UniProt Q5U3Y7); experiment: Displacement of [3H]-di-o-tolylguanidine from sigma2 receptor in rat liver membranes at 10^-10 to 10^-5 mol/L incubated for 120 mins by scintillation counting method relative to control; assay type: cell membranes
Mus musculus = experiment: Antiallodynic activity in CD-1 mouse model of capsaicin-induced mechanical allodynia assessed as increase in paw withdrawal threshold at 32 mg/kg, sc administered 30 mins before capsaicin addition and measured after 15 mins by von-Frey test; assay type: functional, organism-based
Procedure, shortened: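 Female CD-1 mice given compound or HPMC vehicle sc 30 min before intraplantar capsaicin (1 µg in 20 µL, 1% DMSO). 15 min later, electronic von Frey punctate stimulus (0.5 g) at least 5 mm from injection site; paw withdrawal latency, three trials 30 s apart, 50 s cutoff. % antiallodynic effect = [(LTD−LTS)/(CT−LTS)]×100; 6-8 mice per group, ANOVA with Bonferroni.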

Sus scrofa [26] = organism: Sus scrofa; experiment: Displacement of [3H]-(+)-MK-801 from NMDA PCP binding site in pig brain cortex membrane at 10 uM incubated for 180 mins by scintillation counting method relative to control; assay type: cell membranes

T2 sequence (P35372 whole entry): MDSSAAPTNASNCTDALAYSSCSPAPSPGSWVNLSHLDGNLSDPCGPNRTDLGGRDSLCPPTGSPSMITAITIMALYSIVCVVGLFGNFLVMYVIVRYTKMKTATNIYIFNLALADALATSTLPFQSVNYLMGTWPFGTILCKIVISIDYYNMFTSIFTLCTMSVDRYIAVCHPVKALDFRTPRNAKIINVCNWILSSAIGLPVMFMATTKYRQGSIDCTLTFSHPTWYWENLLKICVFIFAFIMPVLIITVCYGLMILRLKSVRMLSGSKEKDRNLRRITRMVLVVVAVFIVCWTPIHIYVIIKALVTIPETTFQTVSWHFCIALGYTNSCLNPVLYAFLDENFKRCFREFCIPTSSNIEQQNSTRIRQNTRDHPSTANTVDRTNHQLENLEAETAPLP
Sequence of Kappa-type opioid receptor (P41145 whole entry): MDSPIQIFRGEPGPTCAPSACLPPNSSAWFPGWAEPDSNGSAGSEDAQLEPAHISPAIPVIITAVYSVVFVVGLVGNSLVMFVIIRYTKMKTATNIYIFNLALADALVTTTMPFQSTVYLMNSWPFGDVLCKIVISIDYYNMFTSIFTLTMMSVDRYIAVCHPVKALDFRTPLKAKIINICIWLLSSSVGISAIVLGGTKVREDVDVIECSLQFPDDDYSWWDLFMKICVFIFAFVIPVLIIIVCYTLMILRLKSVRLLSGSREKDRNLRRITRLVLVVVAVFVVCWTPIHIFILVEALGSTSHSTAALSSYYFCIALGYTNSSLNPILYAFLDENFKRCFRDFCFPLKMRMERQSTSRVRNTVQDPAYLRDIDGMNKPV
Sequence of Sodium-dependent dopamine transporter (Homo sapiens) (Q01959 whole entry): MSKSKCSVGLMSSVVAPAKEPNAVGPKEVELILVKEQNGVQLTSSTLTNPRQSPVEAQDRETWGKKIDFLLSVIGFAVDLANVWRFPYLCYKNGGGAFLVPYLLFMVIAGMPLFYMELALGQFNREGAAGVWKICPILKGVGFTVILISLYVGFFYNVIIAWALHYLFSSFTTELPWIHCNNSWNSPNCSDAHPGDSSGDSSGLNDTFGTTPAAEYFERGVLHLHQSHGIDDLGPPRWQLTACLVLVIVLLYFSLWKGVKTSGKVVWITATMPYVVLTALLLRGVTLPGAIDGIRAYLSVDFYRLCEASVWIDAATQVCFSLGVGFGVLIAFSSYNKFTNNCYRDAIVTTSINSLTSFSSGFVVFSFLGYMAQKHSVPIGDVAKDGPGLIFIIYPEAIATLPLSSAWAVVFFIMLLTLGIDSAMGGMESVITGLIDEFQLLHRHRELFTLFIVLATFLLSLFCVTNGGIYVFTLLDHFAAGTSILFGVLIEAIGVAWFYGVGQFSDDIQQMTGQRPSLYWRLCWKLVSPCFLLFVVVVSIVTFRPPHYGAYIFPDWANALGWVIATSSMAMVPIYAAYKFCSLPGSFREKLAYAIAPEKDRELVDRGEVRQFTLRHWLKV
Sequence of 5-hydroxytryptamine receptor 1A (Homo sapiens) (P08908 whole entry): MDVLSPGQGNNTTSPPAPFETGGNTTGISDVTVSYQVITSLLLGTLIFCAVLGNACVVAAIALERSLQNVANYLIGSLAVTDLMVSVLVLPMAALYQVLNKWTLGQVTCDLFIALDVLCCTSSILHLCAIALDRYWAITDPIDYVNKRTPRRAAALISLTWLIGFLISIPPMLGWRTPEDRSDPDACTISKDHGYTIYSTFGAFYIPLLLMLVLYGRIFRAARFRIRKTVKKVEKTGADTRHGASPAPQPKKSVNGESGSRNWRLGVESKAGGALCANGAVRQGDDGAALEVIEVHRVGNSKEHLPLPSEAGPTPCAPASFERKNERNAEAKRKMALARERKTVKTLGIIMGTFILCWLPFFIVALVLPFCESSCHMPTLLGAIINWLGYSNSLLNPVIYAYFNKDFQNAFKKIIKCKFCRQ
Sequence of Sigma non-opioid intracellular receptor 1 (Q60492 whole entry): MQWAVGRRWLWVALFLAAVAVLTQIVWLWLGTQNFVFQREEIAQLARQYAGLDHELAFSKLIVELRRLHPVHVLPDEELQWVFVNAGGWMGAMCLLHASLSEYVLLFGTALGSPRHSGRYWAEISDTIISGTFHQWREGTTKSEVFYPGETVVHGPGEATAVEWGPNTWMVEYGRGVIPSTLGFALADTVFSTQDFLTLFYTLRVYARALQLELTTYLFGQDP
Sequence of Sigma non-opioid intracellular receptor 1 (Cavia porcellus) (Q60492 whole entry): as above
Sequence of Sodium-dependent serotonin transporter (Homo sapiens) (P31645 whole entry, looked up): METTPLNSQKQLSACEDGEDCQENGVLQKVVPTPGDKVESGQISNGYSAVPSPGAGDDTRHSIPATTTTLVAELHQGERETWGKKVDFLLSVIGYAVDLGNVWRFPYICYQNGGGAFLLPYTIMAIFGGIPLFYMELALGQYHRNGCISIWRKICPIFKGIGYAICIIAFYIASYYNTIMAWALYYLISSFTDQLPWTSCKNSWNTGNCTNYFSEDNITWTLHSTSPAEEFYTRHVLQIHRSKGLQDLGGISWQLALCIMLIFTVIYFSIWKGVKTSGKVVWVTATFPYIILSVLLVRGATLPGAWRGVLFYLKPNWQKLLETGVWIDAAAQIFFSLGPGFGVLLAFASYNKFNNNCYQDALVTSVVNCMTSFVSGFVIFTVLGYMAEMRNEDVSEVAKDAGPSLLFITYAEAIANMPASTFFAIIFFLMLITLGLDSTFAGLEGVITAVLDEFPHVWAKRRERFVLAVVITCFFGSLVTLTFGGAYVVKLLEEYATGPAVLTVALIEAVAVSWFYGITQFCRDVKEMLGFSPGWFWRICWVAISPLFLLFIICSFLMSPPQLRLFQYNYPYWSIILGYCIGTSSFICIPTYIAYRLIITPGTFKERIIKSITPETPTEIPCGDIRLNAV
Sequence of 5-hydroxytryptamine receptor 2B (Homo sapiens) (P41595 whole entry): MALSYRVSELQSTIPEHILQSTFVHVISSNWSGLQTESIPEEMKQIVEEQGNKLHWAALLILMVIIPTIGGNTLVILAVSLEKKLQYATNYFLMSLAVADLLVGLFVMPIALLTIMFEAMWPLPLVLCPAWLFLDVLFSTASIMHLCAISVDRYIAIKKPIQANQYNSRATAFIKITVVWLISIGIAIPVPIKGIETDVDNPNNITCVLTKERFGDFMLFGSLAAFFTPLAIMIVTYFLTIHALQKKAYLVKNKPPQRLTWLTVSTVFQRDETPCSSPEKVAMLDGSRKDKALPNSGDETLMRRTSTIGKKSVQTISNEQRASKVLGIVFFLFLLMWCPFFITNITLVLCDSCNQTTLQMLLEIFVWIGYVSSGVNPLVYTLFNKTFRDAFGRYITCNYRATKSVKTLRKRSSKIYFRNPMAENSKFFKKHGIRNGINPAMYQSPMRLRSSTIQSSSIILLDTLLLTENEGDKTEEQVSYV
Sequence of Delta-type opioid receptor (P41143 whole entry): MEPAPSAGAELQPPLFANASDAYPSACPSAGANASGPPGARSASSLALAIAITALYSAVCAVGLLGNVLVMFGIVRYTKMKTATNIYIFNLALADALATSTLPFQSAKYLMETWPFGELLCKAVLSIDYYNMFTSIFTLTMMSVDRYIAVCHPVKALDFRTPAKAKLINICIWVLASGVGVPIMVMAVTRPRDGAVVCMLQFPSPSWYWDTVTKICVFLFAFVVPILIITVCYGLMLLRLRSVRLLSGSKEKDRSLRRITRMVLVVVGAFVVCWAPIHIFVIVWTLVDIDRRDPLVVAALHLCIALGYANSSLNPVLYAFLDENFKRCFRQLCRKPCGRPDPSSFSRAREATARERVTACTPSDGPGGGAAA
Sequence of Voltage-gated inwardly rectifying potassium channel KCNH2 (Q12809 whole entry): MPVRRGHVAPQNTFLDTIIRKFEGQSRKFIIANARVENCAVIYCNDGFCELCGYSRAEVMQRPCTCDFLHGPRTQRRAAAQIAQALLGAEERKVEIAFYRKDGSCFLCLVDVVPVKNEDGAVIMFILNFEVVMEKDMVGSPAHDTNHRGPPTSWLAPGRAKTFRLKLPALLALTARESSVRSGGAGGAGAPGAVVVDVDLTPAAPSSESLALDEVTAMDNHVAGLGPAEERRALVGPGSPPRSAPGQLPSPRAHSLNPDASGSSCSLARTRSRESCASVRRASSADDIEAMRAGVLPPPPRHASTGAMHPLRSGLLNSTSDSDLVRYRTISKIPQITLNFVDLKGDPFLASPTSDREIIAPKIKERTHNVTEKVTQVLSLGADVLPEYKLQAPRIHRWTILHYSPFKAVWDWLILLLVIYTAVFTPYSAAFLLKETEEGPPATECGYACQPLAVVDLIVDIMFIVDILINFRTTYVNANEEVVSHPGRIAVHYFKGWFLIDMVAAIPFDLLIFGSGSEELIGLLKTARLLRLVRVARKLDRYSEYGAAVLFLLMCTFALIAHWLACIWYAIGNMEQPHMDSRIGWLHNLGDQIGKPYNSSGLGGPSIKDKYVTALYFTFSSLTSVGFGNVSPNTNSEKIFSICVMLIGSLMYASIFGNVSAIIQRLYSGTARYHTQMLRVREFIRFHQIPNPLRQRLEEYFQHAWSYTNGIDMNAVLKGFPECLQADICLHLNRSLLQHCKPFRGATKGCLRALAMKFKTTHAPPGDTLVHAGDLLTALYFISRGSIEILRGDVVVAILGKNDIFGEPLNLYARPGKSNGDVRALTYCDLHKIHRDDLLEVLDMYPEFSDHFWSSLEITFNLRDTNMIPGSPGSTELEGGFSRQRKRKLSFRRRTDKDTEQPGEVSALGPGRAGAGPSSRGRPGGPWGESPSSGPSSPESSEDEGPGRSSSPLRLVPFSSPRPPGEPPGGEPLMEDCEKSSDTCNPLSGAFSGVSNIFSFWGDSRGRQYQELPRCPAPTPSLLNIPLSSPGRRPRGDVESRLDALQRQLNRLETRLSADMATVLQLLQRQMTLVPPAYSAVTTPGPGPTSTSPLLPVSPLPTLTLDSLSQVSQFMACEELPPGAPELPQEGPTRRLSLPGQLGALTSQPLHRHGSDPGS

inhibition [1]: < 50% | metabolised at 1 h, 1 µM [2]: 100% | metabolised at 1 h, 1 µM [3]: 100% | metabolised at 1 h, 1 µM [4]: 100% | Stability [5]: Stable | Ki [6]: > 1000 nM | inhibition at 1 µM (CYP2D6): 85% | Ki [7]: > 1000 nM | inhibition [8]: < 50% | Ki [9]: 48 nM | Ki (Mu-type opioid receptor [11]): 406 nM | inhibition [12]: < 50% | inhibition (Sus scrofa [13]): 0% | inhibition [14]: < 50% | EC50 (Mu-type opioid receptor [16]): > 10000 nM | Ki [17]: 8 nM | Stability [18]: Stable | inhibition [19]: < 50% | inhibition [20]: < 50% | inhibition [23]: 72%
Structure (SMILES): FC(CCN1CCc2ccccc2CC1)Cc1ccccc1 (stereo unspecified)
Activity (HepG2 [10]): Toxic | IC50 [15]: 1180 nM | Ki [21]: 30 nM | Activity (HepG2 [22]): Toxic

inhibition [24]: 0% | inhibition (Sus scrofa [13]): 0% | inhibition [25]: 0%
Structure (SMILES): COc1ccc2c(c1)CCN1CC2OC1C(F)CCc1ccccc1 (stereo unspecified)
inhibition (Homo sapiens): 8%

Structure (SMILES): CN1CCN(CCc2ccc(Cl)c(Cl)c2)CC1
Activity (Mus musculus): Active

inhibition (Sus scrofa [26]): 22%
Structure (SMILES): COc1ccc2c(c1)CCN(CCCCc1ccccc1)CC2O (stereo unspecified)
Ki [21]: 706 nM

— ChEMBL document CHEMBL4393719, “Tetrahydro-3-benzazepines with fluorinated side chains as NMDA and σ1 receptor antagonists: Synthesis, receptor affinity, selectivity and antiallodynic activity” (Eur J Med Chem, 2019)
